Among the data in ChEMBL document CHEMBL1155246, “Synthesis, antioxidant properties and radioprotective effects of new benzothiazoles and thiadiazoles” (Bioorg Med Chem, 2009) are IC50, survival and LD50 values, retold here.

pIC50: −log10 of the molar value.

The subject of data set [1] is Radical scavenging activity. Briefly: Antioxidant activity assessed as DPPH free radical scavenging activity by UV spectroscopic method. The data set is classed as functional.
Data set [2] is described as follows: Antioxidant activity assessed as ABTS free radical scavenging activity by radical cation discoloration assay. The class given is functional. Conditions: for pIC50: read-out: IC50. The procedure, abridged:
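ABTS radical cation made by mixing aqueous 7.0 mM ABTS with potassium persulfate to 3.5 mM final and holding overnight in the dark. It was diluted with ethanol to an initial A734 of 0.70 at 30 °C. Test compound was added at several concentrations. Absorbance at 734 nm was read at 0, 0.5 and 1 min, then every 5 min to steady state. IC50 was taken as the concentration giving 50% reduction of the radical cation.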

Data set [3] relates to Mus musculus. Briefly: Radioprotective activity against gamma radiation-induced toxicity in B6D2F1 mouse assessed as survival at 240 mg/kg, ip administered 15 mins before 8.8 Gy irradiation measured after 30 days. The data set is classed as functional. The settings on record: B6D2F1, light or radiation study, route intraperitoneal.
For data set [4], the system named is Mus musculus. The experiment in a line: Radioprotective activity against gamma radiation-induced toxicity in Swiss CD1 mouse assessed as survival at 480 mg/kg, ip administered 90 mins before 10.2 Gy irradiation measured after 30 days. The class given is functional. The settings on record: Swiss CD1, light or radiation study, route intraperitoneal. The gist of the method:
(§1)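 Male six-week-old Swiss CD1 mice, 10 per group; compound in Mygliol 812 given ip (20 ml/kg) at maximum tolerated dose (1/2 LD50tox/48H) 90 min before 60Co gamma irradiation (300 mGy/min) at 8.2 Gy (LD99.9/30days) or 10.2 Gy; survival percentage at day 30.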

Data set [5] has as its system Mus musculus. The experiment in a line: Radioprotective activity against gamma radiation-induced toxicity in B6D2F1 mouse assessed as survival at 480 mg/kg, ip administered 15 mins before 8.8 Gy irradiation measured after 30 days. The class given is functional. Conditions: B6D2F1, light or radiation study, route intraperitoneal.
A short description of data set [6]: Acute toxicity in Swiss CD1 mouse assessed as lethality after 48 hrs. The data set is classed as organism-based. The settings on record: in vivo. The gist of the method:
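Male six-week-old Swiss CD1 mice; compound given intraperitoneally at different concentrations; deaths counted at 48 h to derive LD50tox/48H, the concentration killing 50% of animals.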

Data set [7] deals with Mus musculus. The experiment in a line: Radioprotective activity against gamma radiation-induced toxicity in Swiss CD1 mouse assessed as survival at 480 mg/kg, ip administered 90 mins before 8.2 Gy irradiation measured after 30 days. Conditions: Swiss CD1, light or radiation study, route intraperitoneal. The data set is classed as functional. The gist of the method:
as §1

In data set [8] the test system is Mus musculus. Briefly: Radioprotective activity against gamma radiation-induced toxicity in Swiss CD1 mouse assessed as survival at 368 mg/kg, ip administered 90 mins before 10.2 Gy irradiation measured after 30 days. The data set is classed as functional. Conditions: Swiss CD1, light or radiation study, route intraperitoneal. The procedure, abridged: as §1
The test system of data set [9] is Mus musculus. The experiment in a line: Radioprotective activity against gamma radiation-induced toxicity in Swiss CD1 mouse assessed as survival at 368 mg/kg, ip administered 90 mins before 8.2 Gy irradiation measured after 30 days. The data set is classed as functional. Conditions: Swiss CD1, light or radiation study, route intraperitoneal. The procedure, abridged: as §1

Data set [10] relates to Mus musculus. The experiment in a line: Radioprotective activity against gamma radiation-induced toxicity in Swiss CD1 mouse assessed as survival at 308 mg/kg, ip administered 90 mins before 10.2 Gy irradiation measured after 30 days. The class given is functional. The settings on record: Swiss CD1, light or radiation study, route intraperitoneal. The gist of the method: as §1

Data set [11] deals with Mus musculus. Briefly: Radioprotective activity against gamma radiation-induced toxicity in Swiss CD1 mouse assessed as survival at 308 mg/kg, ip administered 90 mins before 8.2 Gy irradiation measured after 30 days. The class given is functional. Conditions: Swiss CD1, light or radiation study, route intraperitoneal. The procedure, abridged: as §1
For data set [12], the system named is Mus musculus. The experiment in a line: Radioprotective activity against gamma radiation-induced toxicity in Swiss CD1 mouse assessed as survival at 349 mg/kg, ip administered 90 mins before 10.2 Gy irradiation measured after 30 days. The class given is functional. The settings on record: Swiss CD1, light or radiation study, route intraperitoneal. The procedure, abridged: as §1

Data set [13] relates to Mus musculus. Briefly: Radioprotective activity against gamma radiation-induced toxicity in Swiss CD1 mouse assessed as survival at 349 mg/kg, ip administered 90 mins before 8.2 Gy irradiation measured after 30 days. The settings on record: Swiss CD1, light or radiation study, route intraperitoneal. The data set is classed as functional. The procedure, abridged: as §1
Data set [14] relates to Mus musculus. Briefly: Radioprotective activity against gamma radiation-induced toxicity in Swiss CD1 mouse assessed as survival at 340 mg/kg, ip administered 90 mins before 8.2 Gy irradiation measured after 30 days. The settings on record: Swiss CD1, light or radiation study, route intraperitoneal. The data set is classed as functional. The gist of the method:
as §1

Data set [15] concerns Mus musculus. Briefly: Radioprotective activity against gamma radiation-induced toxicity in Swiss CD1 mouse assessed as survival at 340 mg/kg, ip administered 90 mins before 10.2 Gy irradiation measured after 30 days. The class given is functional. The settings on record: Swiss CD1, light or radiation study, route intraperitoneal. The gist of the method:
as §1

Data set [16] relates to Mus musculus. The experiment in a line: Radioprotective activity against gamma radiation-induced toxicity in Swiss CD1 mouse assessed as survival at 400 mg/kg, ip administered 90 mins before 10.2 Gy irradiation measured after 30 days. The data set is classed as functional. Conditions: Swiss CD1, light or radiation study, route intraperitoneal. The procedure, abridged:
as §1

Data set [17] has as its system Mus musculus. The experiment in a line: Radioprotective activity against gamma radiation-induced toxicity in B6D2F1 mouse assessed as survival at 400 mg/kg, ip administered 15 mins before 10.8 Gy irradiation measured after 30 days. The class given is functional. Conditions: B6D2F1, light or radiation study, route intraperitoneal.
The test system of data set [18] is Mus musculus. Briefly: Radioprotective activity against gamma radiation-induced toxicity in B6D2F1 mouse assessed as survival at 400 mg/kg, ip administered 15 mins before 8.8 Gy irradiation measured after 30 days. The class given is functional. Conditions: B6D2F1, light or radiation study, route intraperitoneal.
Data set [19] deals with Mus musculus. The experiment in a line: Radioprotective activity against gamma radiation-induced toxicity in Swiss CD1 mouse assessed as survival at 400 mg/kg, ip administered 90 mins before 8.2 Gy irradiation measured after 30 days. The settings on record: Swiss CD1, light or radiation study, route intraperitoneal. The data set is classed as functional. The gist of the method:
as §1

In data set [20] the test system is Mus musculus. Briefly: Radioprotective activity against gamma radiation-induced toxicity in B6D2F1 mouse assessed as survival at 260 mg/kg, ip administered 15 mins before 8.8 Gy irradiation measured after 30 days. The data set is classed as functional. Conditions: B6D2F1, light or radiation study, route intraperitoneal.
Data set [21] has as its system Mus musculus. Briefly: Radioprotective activity against gamma radiation-induced toxicity in B6D2F1 mouse assessed as survival at 260 mg/kg, ip administered 15 mins before 10.8 Gy irradiation measured after 30 days. The data set is classed as functional. The settings on record: B6D2F1, light or radiation study, route intraperitoneal.
For data set [22], the system named is Mus musculus. The experiment in a line: Radioprotective activity against gamma radiation-induced toxicity in Swiss CD1 mouse assessed as survival at 260 mg/kg, ip administered 90 mins before 8.2 Gy irradiation measured after 30 days. The class given is functional. Conditions: Swiss CD1, light or radiation study, route intraperitoneal. The procedure, abridged: as §1

The subject of data set [23] is Mus musculus. Briefly: Radioprotective activity against gamma radiation-induced toxicity in Swiss CD1 mouse assessed as survival at 260 mg/kg, ip administered 90 mins before 10.2 Gy irradiation measured after 30 days. Conditions: Swiss CD1, light or radiation study, route intraperitoneal. The class given is functional. The gist of the method:
as §1

Regarding `CCC(=O)Nc1nc2ccc(C)cc2s1`, the pIC50 in data set [1] was less than 2.40.
Regarding `CCC(=O)Nc1nc2ccccc2s1`, the negative logarithm of the IC50 (pIC50) in [1] was less than 2.40.
Consider `N=c1sc2ccccc2n1CCSS(=O)(=O)O`, for which the IC50 entry in [2] is reported as “ND(Insoluble)”.
In the case of `CCSc1nn(CCSP(=O)(O)O)c(=N)s1`, the pIC50 in data set [2] was 4.11.
Consider `CCSc1nn(CCO)c(=N)s1`, for which, in [1], the negative-log IC50 (pIC50) is 2.46.
`CCOc1ccc2nc(S)sc2c1`: the pIC50 in [2] is 4.05; in [1], 4.34.
Turning to `CCc1nn(CCSS(=O)(=O)O)c(=N)s1`, the pIC50 in data set [2] was 4.29.
Turning to `N=c1sc2ccccc2n1CCO`, in [1], the pIC50 was less than 2.40.
On to `CCOc1ccc2c(c1)sc(=N)n2CCSS(=O)(=O)O`, for which the IC50 result in data set [2] was “ND(Insoluble)”.
As to `Sc1nc2ccccc2s1` [2-MERCAPTOBENZOTHIAZOLE], the negative-log IC50 (pIC50) in data set [2] is 4.10; in data set [1] it was 4.04. The survival at 240 mg/kg in data set [3] amounted to 90%. The results for the survival at 480 mg/kg in data set [4], in [5] and in data set [7] were 0%, 100% and 60%, respectively. Further, the median lethal dose (LD50) at 48 h in data set [6] is greater than 960 mg/kg.
With `CCSc1nnc(NCCS)s1`, the pIC50 is 3.41 in data set [2] and 3.96 in data set [1]. The survival at 368 mg/kg in data set [8] and in [9] was 0% throughout. The median lethal dose (LD50) at 48 h in data set [6] is greater than 736 mg/kg.
As to `CCSc1nnc(NC(=O)CC)s1`, the negative-log IC50 (pIC50) in data set [1] is less than 2.40.
On to `Cc1ccc2c(c1)sc(=N)n2CCO`, for which the pIC50 in data set [1] is less than 2.40.
Consider `SCCNc1nc2ccccc2s1`, for which the results for the negative-log IC50 (pIC50) in [2] and in [1] were 2.82 and 2.86, respectively. Besides, the survival at 308 mg/kg came out at 0% in [10] and 60% in [11]. The LD50 at 48 h in data set [6] is greater than 616 mg/kg.
`CCSc1nnc(S)s1`: the values for the negative logarithm of the IC50 (pIC50) in data set [2] and in data set [1] were 4.64 and 4.28, respectively. Also, the LD50 at 48 h in [6] was 698 mg/kg. Besides, the survival at 349 mg/kg in data set [12] and in data set [13] was 0% in each case.
Regarding `CCOc1ccc2nc(NC(=O)CC)sc2c1`, the pIC50 in [1] is less than 2.40.
With `CCc1nnc(S)s1`, the negative-log IC50 (pIC50) in data set [2] is 4.67; in data set [1] it was 4.08. Further, the median lethal dose (LD50) at 48 h in data set [6] is greater than 680 mg/kg. The figures for the survival at 340 mg/kg in [14] and in [15] were 30% and 0%, respectively.
`CCSc1nnc(N)s1`: the negative logarithm of the IC50 (pIC50) in data set [1] was less than 2.40.
As for `Cc1c(C)c2c(c(C)c1O)CCC(C)(C(=O)O)O2` (stereo not drawn) [TROLOX], the pIC50 in data set [1] was 4.47.
Regarding `NCCCNCCSP(=O)(O)O` [AMIFOSTINE], the survival at 400 mg/kg in data set [16] worked out at 20%; in data set [17], 60%; in [18], 100%; in [19] it was 50%. Besides, in data set [6], the 50% lethal dose (LD50) at 48 h was 800 mg/kg. The pIC50 in [1] is 4.00.
Turning to `Cc1ccc2nc(NCCS)sc2c1`, the negative logarithm of the IC50 (pIC50) in [2] is 2.39; in [1], 2.50.
Take `CCc1nn(CCSP(=O)(O)O)c(=N)s1`: the pIC50 in data set [2] is 4.04.
As to `CCOc1ccc2c(c1)sc(=N)n2CCO`, the pIC50 in data set [1] was 2.85.
Turning to `Cc1ccc2nc(S)sc2c1`, the survival at 260 mg/kg was determined as 100% in data set [20], 0% in data set [21], 80% in data set [22] and 0% in data set [23]. Besides, the pIC50 in data set [2] is 4.12; in [1] it was 4.04. For the same compound, the LD50 at 48 h in data set [6] was greater than 520 mg/kg.
Turning to `CCSc1nn(CCSS(=O)(=O)O)c(=N)s1`, the pIC50 in data set [2] was 5.08.
Turning to `CCOc1ccc2nc(N)sc2c1`, the negative-log IC50 (pIC50) in [1] is less than 2.40.
In the case of `CCc1nnc(N)s1`, the negative logarithm of the IC50 (pIC50) in data set [1] is less than 2.40.
With `Cc1ccc2c(c1)sc(=N)n2CCSS(=O)(=O)O`, the IC50 result in data set [2] is “ND(Insoluble)”.
`CCC(=O)Nc1nnc(CC)s1`: the negative logarithm of the IC50 (pIC50) in [1] was less than 2.40.
Take `O=C1O[C@H]([C@@H](O)CO)C(O)=C1O` [ASCORBIC ACID]: the negative logarithm of the IC50 (pIC50) in data set [2] was 4.33; in data set [1] it was 4.70.
For `CCc1nn(CCO)c(=N)s1`, the negative-log IC50 (pIC50) in [1] is 2.62.
Same read-out and setting: next, `N[C@@H](CCC(=O)N[C@@H](CS)C(=O)NCC(=O)O)C(=O)O` [GLUTATHIONE]: 4.02.
